Reference: ChEMBL document CHEMBL3734675, “Synthesis, antimycobacterial and antibacterial activity of fluoroquinolone derivatives containing an 3-alkoxyimino-4-(cyclopropylanimo)methylpyrrolidine moiety” (2015)

What was measured:
Type in all cases: functional
Klebsiella pneumoniae [1] = assay: Antibacterial activity against Klebsiella pneumoniae 14-1 after 18 to 24 hrs by two-fold serial dilution method
How it was run: (§1)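 Twofold serial dilution in agar media against Gram-positive and Gram-negative strains. Plates incubated at 35 °C for 18–24 h. MIC read as the lowest compound concentration giving complete inhibition of bacterial growth.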

Enterococcus faecalis [2] = assay: Antibacterial activity against Enterococcus faecalis 14-1 after 18 to 24 hrs by two-fold serial dilution method; how it was run: as §1
Escherichia coli [3] = assay: Antibacterial activity against Escherichia coli ATCC 25922 after 18 to 24 hrs by two-fold serial dilution method; how it was run: as §1
[4] = system: Mycobacterium tuberculosis; assay: Antimycobacterial activity against Mycobacterium tuberculosis H37Rv ATCC 27294 incubated for 7 days by microplate Alamar Blue assay; details: H37Rv ATCC 27294, 168 h
How it was run: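 Fluorescence read-out. MIC is the lowest concentration that reduces fluorescence by at least 90% relative to the mean of replicate bacterium-only controls. Isoniazid and rifampicin were included as reference drugs.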

[5] = system: Staphylococcus epidermidis; assay: Antibacterial activity against methicillin-resistant Staphylococcus epidermidis 14-21 after 18 to 24 hrs by two-fold serial dilution method
How it was run: (§2)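 Agar media, standard twofold serial dilution. MIC is the lowest concentration giving complete inhibition of bacterial growth after incubation at 35 °C for 18–24 h. Ciprofloxacin and levofloxacin were run as comparators.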

Enterococcus faecium [6] = assay: Antibacterial activity against Enterococcus faecium 14-5 after 18 to 24 hrs by two-fold serial dilution method; how it was run: as §1
Escherichia coli [7] = assay: Antibacterial activity against extended-spectrum beta-lactamase producing Escherichia coli 14-2 after 18 to 24 hrs by two-fold serial dilution method; how it was run: as §1
Enterococcus faecium [8] = assay: Antibacterial activity against Enterococcus faecium 14-6 after 18 to 24 hrs by two-fold serial dilution method; how it was run: as §1
Staphylococcus aureus [9] = assay: Antibacterial activity against methicillin-sensitive Staphylococcus aureus 14-1 after 18 to 24 hrs by two-fold serial dilution method; how it was run: as §1
Pseudomonas aeruginosa [10] = assay: Antibacterial activity against Pseudomonas aeruginosa 14-9 after 18 to 24 hrs by two-fold serial dilution method; how it was run: as §1
Klebsiella pneumoniae [11] = assay: Antibacterial activity against extended-spectrum beta-lactamase producing Klebsiella pneumoniae 14-19 after 18 to 24 hrs by two-fold serial dilution method; how it was run: as §1
[12] = system: Staphylococcus epidermidis; assay: Antibacterial activity against methicillin-resistant Staphylococcus epidermidis 14-37 after 18 to 24 hrs by two-fold serial dilution method; how it was run: as §2
Pseudomonas aeruginosa [13] = assay: Antibacterial activity against Pseudomonas aeruginosa ATCC 27853 after 18 to 24 hrs by two-fold serial dilution method; how it was run: as §1
Staphylococcus aureus [14] = assay: Antibacterial activity against methicillin-sensitive Staphylococcus aureus 14-3 after 18 to 24 hrs by two-fold serial dilution method; how it was run: as §1
Klebsiella pneumoniae [15] = assay: Antibacterial activity against Klebsiella pneumoniae 14-4 after 18 to 24 hrs by two-fold serial dilution method; how it was run: as §1
Staphylococcus aureus [16] = assay: Antibacterial activity against Staphylococcus aureus CMCC 26003 after 18 to 24 hrs by two-fold serial dilution method; how it was run: as §1
Klebsiella pneumoniae [17] = assay: Antibacterial activity against extended-spectrum beta-lactamase producing Klebsiella pneumoniae 14-18 after 18 to 24 hrs by two-fold serial dilution method; how it was run: as §1
Escherichia coli [18] = assay: Antibacterial activity against extended-spectrum beta-lactamase producing Escherichia coli 14-1 after 18 to 24 hrs by two-fold serial dilution method; how it was run: as §1
Klebsiella pneumoniae [19] = assay: Antibacterial activity against Klebsiella pneumoniae 14-2 after 18 to 24 hrs by two-fold serial dilution method; how it was run: as §1
Enterococcus faecium [20] = assay: Antibacterial activity against Enterococcus faecium 14-2 after 18 to 24 hrs by two-fold serial dilution method; how it was run: as §1
[21] = system: Staphylococcus epidermidis; assay: Antibacterial activity against methicillin-resistant Staphylococcus epidermidis 14-22 after 18 to 24 hrs by two-fold serial dilution method; how it was run: as §2
Streptococcus pneumoniae = assay: Antibacterial activity against methicillin-resistant Streptococcus pneumoniae ATCC 19615 after 18 to 24 hrs by two-fold serial dilution method; how it was run: as §2
[22] = system: Staphylococcus epidermidis; assay: Antibacterial activity against methicillin-sensitive Staphylococcus epidermidis 14-2 after 18 to 24 hrs by two-fold serial dilution method; how it was run: as §1
Klebsiella pneumoniae [23] = assay: Antibacterial activity against extended-spectrum beta-lactamase producing Klebsiella pneumoniae 14-17 after 18 to 24 hrs by two-fold serial dilution method; how it was run: as §1
Enterococcus faecalis [24] = assay: Antibacterial activity against Enterococcus faecalis 14-2 after 18 to 24 hrs by two-fold serial dilution method; how it was run: as §1
Staphylococcus aureus [25] = assay: Antibacterial activity against methicillin-resistant Staphylococcus aureus 14-4 after 18 to 24 hrs by two-fold serial dilution method; how it was run: as §2
Pseudomonas aeruginosa [26] = assay: Antibacterial activity against Pseudomonas aeruginosa 14-14 after 18 to 24 hrs by two-fold serial dilution method; how it was run: as §1
Pseudomonas aeruginosa [27] = assay: Antibacterial activity against Pseudomonas aeruginosa 14-15 after 18 to 24 hrs by two-fold serial dilution method; how it was run: as §1
Escherichia coli [28] = assay: Antibacterial activity against Escherichia coli 14-2 after 18 to 24 hrs by two-fold serial dilution method; how it was run: as §1
Klebsiella pneumoniae [29] = assay: Antibacterial activity against Klebsiella pneumoniae 14-3 after 18 to 24 hrs by two-fold serial dilution method; how it was run: as §1
Escherichia coli [30] = assay: Antibacterial activity against Escherichia coli 14-1 after 18 to 24 hrs by two-fold serial dilution method; how it was run: as §1
Pseudomonas aeruginosa [31] = assay: Antibacterial activity against Pseudomonas aeruginosa 14-16 after 18 to 24 hrs by two-fold serial dilution method; how it was run: as §1
[32] = system: Staphylococcus epidermidis; assay: Antibacterial activity against methicillin-resistant Staphylococcus epidermidis 14-39 after 18 to 24 hrs by two-fold serial dilution method; how it was run: as §2
Staphylococcus aureus [33] = assay: Antibacterial activity against methicillin-resistant Staphylococcus aureus 14-5 after 18 to 24 hrs by two-fold serial dilution method; how it was run: as §2
Staphylococcus aureus [34] = assay: Antibacterial activity against methicillin-sensitive Staphylococcus aureus 14-4 after 18 to 24 hrs by two-fold serial dilution method; how it was run: as §1

CCO/N=C1/CN(c2nc3c(cc2F)c(=O)c(C(=O)O)cn3[C@@H]2C[C@@H]2F)CC1(C)CNC1CC1 (stereo not given in full)
1 µg/mL: MIC (Staphylococcus aureus [9]) | MIC (Enterococcus faecalis [24]) | MIC (Staphylococcus aureus [34])
2 µg/mL: MIC (Escherichia coli [3]) | MIC (Enterococcus faecium [6]) | MIC [12] | MIC (Staphylococcus aureus [14]) | MIC (Staphylococcus aureus [33])
16 µg/mL: MIC (Enterococcus faecalis [2]) | MIC [22]
128 µg/mL: MIC (Klebsiella pneumoniae [17]) | MIC (Klebsiella pneumoniae [19]) | MIC (Pseudomonas aeruginosa [26]) | MIC (Klebsiella pneumoniae [29])
> 128 µg/mL: MIC (Escherichia coli [7]) | MIC (Klebsiella pneumoniae [15]) | MIC (Escherichia coli [28]) | MIC (Escherichia coli [30])
64 µg/mL: MIC (Klebsiella pneumoniae [1]) | MIC (Klebsiella pneumoniae [11]) | MIC (Klebsiella pneumoniae [23]) | MIC (Pseudomonas aeruginosa [27]) | MIC (Pseudomonas aeruginosa [31])
4 µg/mL: MIC [5] | MIC (Enterococcus faecium [8]) | MIC (Enterococcus faecium [20]) | MIC [21] | MIC (Staphylococcus aureus [25]) | MIC [32]
32 µg/mL: MIC (Pseudomonas aeruginosa [10]) | MIC (Pseudomonas aeruginosa [13]) | MIC (Escherichia coli [18])
0.25 µg/mL: MIC (Streptococcus pneumoniae)
0.015 µg/mL: MIC (Staphylococcus aureus [16])
0.6 µg/mL: MIC90 [4]

O=C(O)c1cn([C@@H]2C[C@@H]2F)c2nc(N3C/C(=N/OCc4ccccc4)C(CNC4CC4)C3)c(F)cc2c1=O (stereo not given in full)
1 µg/mL: MIC (Streptococcus pneumoniae) | MIC (Enterococcus faecalis [24])
0.25 µg/mL: MIC (Escherichia coli [3])
> 128 µg/mL: MIC (Escherichia coli [7]) | MIC (Klebsiella pneumoniae [15]) | MIC (Escherichia coli [28]) | MIC (Escherichia coli [30])
64 µg/mL: MIC (Enterococcus faecalis [2]) | MIC (Klebsiella pneumoniae [17]) | MIC (Klebsiella pneumoniae [19]) | MIC (Klebsiella pneumoniae [23]) | MIC (Pseudomonas aeruginosa [26]) | MIC (Pseudomonas aeruginosa [27]) | MIC (Pseudomonas aeruginosa [31]) | MIC [32]
< 0.008 µg/mL: MIC (Staphylococcus aureus [16])
32 µg/mL: MIC (Enterococcus faecium [8]) | MIC (Pseudomonas aeruginosa [13]) | MIC [22] | MIC (Staphylococcus aureus [25])
16 µg/mL: MIC [5] | MIC (Enterococcus faecium [6]) | MIC [12] | MIC (Escherichia coli [18]) | MIC (Staphylococcus aureus [34])
2.1 µg/mL: MIC90 [4]
128 µg/mL: MIC (Klebsiella pneumoniae [1]) | MIC (Klebsiella pneumoniae [11]) | MIC (Klebsiella pneumoniae [29])
8 µg/mL: MIC (Pseudomonas aeruginosa [10]) | MIC (Enterococcus faecium [20]) | MIC [21] | MIC (Staphylococcus aureus [33])
4 µg/mL: MIC (Staphylococcus aureus [9]) | MIC (Staphylococcus aureus [14])
